According to ChEMBL document CHEMBL1146626, “The stability of pseudopeptides bearing sulfoximines as chiral backbone modifying element towards proteinase K” (Bioorg Med Chem Lett, 2003):
Residues, ends and D or L forms follow the SMILES beside them.

What was measured:
[1] = Relativity constant at a substrate concentration of 218 uM; type: ADME
Method in brief: (§1)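 Substrate incubated at 37 °C with Proteinase K in 30 mM Tris–HCl, 1 mM CaCl2, pH 8.0. Aliquots were taken at several times, snap-frozen in liquid nitrogen and held at -20 °C. Thawed samples went straight onto C-18 RP-HPLC, eluted with water then a gradient to 70% CH3CN. Substrate and cleavage products were tracked by UV at 210 nm against retention times.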

[2] = tested on: Proteinase K (Tritirachium album); assay: Amount of proteinase K required to release folin positive amino acids at a substrate concentration of 304 uM
[3] = Rate constant for the compound at a substrate concentration of 218 uM was determined; type: ADME; method in brief: as §1
[4] = Half-life period at a substrate concentration of 218 uM was determined; type: ADME; method in brief: as §1
[5] = Relativity constant at a substrate concentration of 304 uM; type: ADME; method in brief: as §1
[6] = Half-life period at a substrate concentration of 304 uM was determined; type: ADME; method in brief: as §1
[7] = Rate constant for the compound at a substrate concentration of 304 uM was determined; type: ADME; method in brief: as §1
[8] = Relativity constant at a substrate concentration of 304 uM
[9] = Rate constant for the compound at a substrate concentration of 262 uM was determined; No cleavage; type: ADME; method in brief: as §1

Row | Krel [1] | Activity [2] [mAU ml-1] | K obs [3] [h⁻¹] | half-life at 218 µM [4] [min] | Krel [5] | half-life at 304 µM [6] [min] | K obs [7] [h⁻¹] | Krel [8] | K obs [9] | SMILES
1 | 0.59 | 1.5 | 1.11 | 37.5 |  |  |  |  |  | N[C@@H](Cc1ccccc1)C(=O)N[C@@H](Cc1ccccc1)C(=O)N[C@@H](Cc1ccccc1)C(=O)O (H-Phe-Phe-Phe-OH)
2 |  | 30 |  |  | 0.73 | 15.3 | 2.72 |  |  | N[C@H](Cc1ccccc1)C(=O)N=[S+]([O-])(CC(=O)N[C@H](Cc1ccccc1)C(=O)O)c1ccccc1 (some centres undefined)
3 |  | 3 |  |  |  | 11.1 | 3.75 | 1 |  | N[C@@H](Cc1ccccc1)C(=O)N=[S+]([O-])(CC(=O)N[C@@H](Cc1ccccc1)C(=O)O)c1ccccc1 (some centres undefined)
4 |  | 300 |  |  |  |  |  |  | No cleavage | N=[S+]([O-])(CC(=O)N[C@@H](Cc1ccccc1)C(=O)O)c1ccccc1 (some centres undefined)
